Measurements from ChEMBL document CHEMBL1123442 (J Med Chem, 1986).
The source made the active and inactive calls. The calls are words filed in the database; no cut-off is given here.

Columns and labels:
P388 [1] = experiment: Compound was evaluated in vivo for antitumor activity against P388 leukemia; i denotes Inactive; type: functional, organism-based; settings: Mus musculus
How it was run: (§1)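 Mice given 10^6 P388 leukemia cells intraperitoneally, then drug intraperitoneally in 0.1 mL 30% v/v ethanol-water on days 1, 5 and 9. D50 (mg/kg per day giving 50% ILS) read from dose-response graph. ILS at optimal dose versus untreated controls. Long-term survival counted at 30 days.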

P388 [2] = experiment: Evaluated in vivo for antitumor activity against P388 leukemia; g denotes ILS of 50% could not be reached at any dose level; type: functional, organism-based; settings: Mus musculus; how it was run: as §1
[3] = tested on: Lewis lung carcinoma cell line; experiment: Evaluated in vivo for antitumor activity against Lewis lung carcinoma; g denotes ILS of 50% could not be reached at any dose level; type: functional, organism-based; settings: Mus musculus
How it was run: (§2)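 Mice inoculated intravenously with 10^6 Lewis lung carcinoma cells, then drug intraperitoneally in 0.1 mL 30% v/v ethanol-water on days 5, 9 and 13. D50 (mg/kg per day for 50% ILS) taken from dose-response graph. ILS at optimal dose versus untreated tumor-bearing controls. Survivors counted at 40 days.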

[4] = tested on: Lewis lung carcinoma cell line; experiment: In vivo for antitumor activity against Lewis lung carcinoma; type: functional, Mus musculus; how it was run: as §2
L1210 = experiment: In vitro for cytotoxicity against murine leukemia cells (L1210); type: functional, cell-based; settings: Mus musculus
P388 [5] = experiment: In vivo for antitumor activity against P388 leukemia.; type: functional, Mus musculus; how it was run: as §1
HCT-8 = experiment: In vitro for cytotoxicity against human colon tumor cells (HCT-8) in culture; type: functional, cell-based
[6] = tested on: Lewis lung carcinoma cell line; experiment: Evaluated in vivo for antitumor activity against Lewis lung carcinoma; i denotes Inactive; type: functional, organism-based; settings: Mus musculus; how it was run: as §2
poly[d(A-T)] = experiment: Binding constant relative to amsacrine (Δlog K) for DNA binding by ethidium bromide displacement; settings: Bos taurus
P388 [7] = experiment: In vivo for antitumor activity against P388 leukemia; type: functional, Mus musculus; how it was run: as §1

Δlog K (poly[d(A-T)])	SMILES	ILSmax (P388 [1])	D50 (P388 [2])	D50 [3]	OD [4]	IC50 (L1210)	OD (P388 [5])	IC50 (HCT-8)	ILSmax [6]	ILSmax (P388 [7])
	CNc1cc(NS(C)(=O)=O)ccc1Nc1c2ccccc2nc2ccc(Cl)cc12	inactive	ILS of 50% could not be reached	ILS of 50% could not be reached	150 mg/kg	> 1.6 µM	100 mg/kg	2.5 µM	inactive	
6.18	CNc1cc(NS(C)(=O)=O)ccc1Nc1c2ccccc2nc2c(C)ccc(C)c12	inactive	ILS of 50% could not be reached			1.7 µM	65 mg/kg	2.1 µM		
5.8	CNc1cc(NS(C)(=O)=O)ccc1Nc1c2ccccc2nc2ccc(OC)cc12		ILS of 50% could not be reached	ILS of 50% could not be reached	150 mg/kg	1.2 µM	100 mg/kg	1.9 µM	inactive	25%
6.37	CNc1cc(NS(C)(=O)=O)ccc1Nc1c2ccccc2nc2c(Br)cccc12		ILS of 50% could not be reached	ILS of 50% could not be reached	100 mg/kg	0.19 µM	100 mg/kg	1.8 µM	inactive	35%
